Assay results published in ChEMBL document CHEMBL1157673, “Synthesis and in vitro evaluation of fluorinated diphenyloxide derivatives and sulfur analogs as serotonin transporter ligands” (Bioorg Med Chem, 2010).

Legend:
[1] = target: Sodium-dependent serotonin transporter (Homo sapiens, UniProt P31645); assay: Displacement of [3H]citalopram from human cloned SERT expressed in HEK293 cells; type: cell-based
Procedure, shortened: (§1)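 Each compound was first tested at 100 nM against tritiated radioligand binding. A Ki was determined only where that concentration inhibited at least 50% of specific binding (IC50 <100 nM).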

[2] = target: Sodium-dependent noradrenaline transporter (Homo sapiens, UniProt P23975); assay: Displacement of [3H]nisoxetine from human cloned NET expressed in HEK293 cells; type: cell-based; procedure, shortened: as §1
[3] = target: T1, Sodium-dependent dopamine transporter (Homo sapiens, UniProt Q01959); assay: Displacement of [3H]GBR12935 from human cloned DAT expressed in HEK293 cells
[4] = target: T1, Sodium-dependent dopamine transporter; assay: Displacement of [3H]WIN-35428 from human cloned DAT expressed in HEK293 cells; type: cell-based; settings: in the assay text read “[3H]GBR12935” for “[3H]WIN-35428”; procedure, shortened: as §1

Sodium-dependent serotonin transporter, sequence (P31645 whole entry): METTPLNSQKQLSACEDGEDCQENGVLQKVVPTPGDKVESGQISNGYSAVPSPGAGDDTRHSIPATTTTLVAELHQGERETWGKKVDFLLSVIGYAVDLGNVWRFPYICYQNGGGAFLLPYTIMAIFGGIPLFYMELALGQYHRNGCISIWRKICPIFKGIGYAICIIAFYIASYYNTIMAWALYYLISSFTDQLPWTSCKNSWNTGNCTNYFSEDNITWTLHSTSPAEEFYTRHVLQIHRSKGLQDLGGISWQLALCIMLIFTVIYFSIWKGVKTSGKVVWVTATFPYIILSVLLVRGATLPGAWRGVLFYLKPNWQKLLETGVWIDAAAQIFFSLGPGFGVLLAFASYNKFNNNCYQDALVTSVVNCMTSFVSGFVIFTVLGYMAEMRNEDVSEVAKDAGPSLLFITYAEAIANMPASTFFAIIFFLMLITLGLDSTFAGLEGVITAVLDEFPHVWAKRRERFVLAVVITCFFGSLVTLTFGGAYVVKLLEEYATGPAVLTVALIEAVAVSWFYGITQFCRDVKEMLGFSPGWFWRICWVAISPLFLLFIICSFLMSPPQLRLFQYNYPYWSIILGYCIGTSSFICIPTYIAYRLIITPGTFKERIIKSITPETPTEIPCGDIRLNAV
Sodium-dependent noradrenaline transporter, sequence (P23975 whole entry): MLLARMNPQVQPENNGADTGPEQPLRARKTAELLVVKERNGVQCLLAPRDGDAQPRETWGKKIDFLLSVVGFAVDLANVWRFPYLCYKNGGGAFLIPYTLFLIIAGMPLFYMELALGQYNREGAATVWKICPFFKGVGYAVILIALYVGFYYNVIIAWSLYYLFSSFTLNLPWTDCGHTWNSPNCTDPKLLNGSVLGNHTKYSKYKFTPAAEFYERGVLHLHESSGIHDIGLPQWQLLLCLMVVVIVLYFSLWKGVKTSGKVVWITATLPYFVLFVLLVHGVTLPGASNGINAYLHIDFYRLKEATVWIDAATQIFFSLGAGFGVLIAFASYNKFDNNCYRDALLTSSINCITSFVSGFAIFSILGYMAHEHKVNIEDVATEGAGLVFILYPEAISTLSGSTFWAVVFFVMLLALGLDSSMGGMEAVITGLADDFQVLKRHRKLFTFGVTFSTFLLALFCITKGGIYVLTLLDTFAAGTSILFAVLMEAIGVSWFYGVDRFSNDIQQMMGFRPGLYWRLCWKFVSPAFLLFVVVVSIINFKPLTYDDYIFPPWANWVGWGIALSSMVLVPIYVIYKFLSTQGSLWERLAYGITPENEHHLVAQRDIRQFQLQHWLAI
T1 sequence (Q01959 whole entry): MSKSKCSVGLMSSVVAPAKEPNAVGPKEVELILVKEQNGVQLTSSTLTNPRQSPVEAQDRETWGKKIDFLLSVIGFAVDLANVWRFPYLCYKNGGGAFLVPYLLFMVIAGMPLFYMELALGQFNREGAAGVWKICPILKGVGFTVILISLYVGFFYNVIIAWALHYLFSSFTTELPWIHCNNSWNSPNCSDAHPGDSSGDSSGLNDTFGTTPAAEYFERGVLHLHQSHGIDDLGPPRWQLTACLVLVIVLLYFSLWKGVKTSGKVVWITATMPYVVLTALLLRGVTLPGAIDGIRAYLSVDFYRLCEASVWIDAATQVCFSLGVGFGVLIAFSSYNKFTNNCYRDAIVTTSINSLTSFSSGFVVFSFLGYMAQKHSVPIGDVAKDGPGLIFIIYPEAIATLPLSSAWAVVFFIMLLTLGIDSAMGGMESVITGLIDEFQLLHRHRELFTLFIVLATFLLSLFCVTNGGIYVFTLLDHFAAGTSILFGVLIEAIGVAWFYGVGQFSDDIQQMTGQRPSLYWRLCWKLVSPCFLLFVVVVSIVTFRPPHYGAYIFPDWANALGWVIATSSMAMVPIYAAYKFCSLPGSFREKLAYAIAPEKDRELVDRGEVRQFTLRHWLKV

Row | SMILES | Ki [1] [nM] | Ki [2] [nM] | Ki [3] [nM] | Ki [4] [nM]
1 | CN(C)Cc1ccccc1Oc1ccc(I)cc1N | 0.171 |  |  | 
2 | Cc1ccc(Oc2ccc(F)cc2CN(C)C)c(N)c1 | 8 | 1240 | 503 | 
3 | Cc1ccc(Oc2cc(OCCF)ccc2CN(C)C)c(N)c1 | 519 | 8850 |  | 726
4 | Cc1ccc(Oc2cc(OCCCF)ccc2CN(C)C)c(N)c1 | 445 | > 500 |  | > 1000
5 | Cc1ccc(Oc2ccc(OCCCF)cc2CN(C)C)c(N)c1 | 7 | 632 |  | 6980
6 | Cc1ccc(Oc2ccc(OCCCCF)cc2CN(C)C)c(N)c1 | 12 | 406 | 3600 | 
7 | Cc1ccc(Oc2ccc(OCCF)cc2CN(C)C)c(N)c1 | 401 | 667 |  | 4190
8 | Cc1ccc(Sc2cc(F)ccc2CN(C)C)c(N)c1 | 13 | 1200 |  | 1220
9 | Cc1ccc(Oc2cc(F)ccc2CN(C)C)c(N)c1 | 7 | 503 |  | 960
